# Screening results deposited in PubChem BioAssay by several laboratories.
# RanGTP-Imp inh – inhibitors of RanGTP-importin-beta interaction, primary screen, biochemical, FRET, CFP-Ran, YFP-importin-beta, homogeneous; AID 2216, 2009; inhibition, % (test concentration not listed); Ran GTPase (GTP-bound) - importin-beta complex; cell-free CFP-Ran/YFP-importin-beta FRET ratio; actives 1.1% (n = 300,000);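 active = more than half of the replicate wells show a fall in the fluorescence ratio signal beyond about 16%, limit read from the data, passing the limit was not always enough; inconclusive = exactly half of the replicate wells pass the set limit; inactive = fewer than half of replicates pass the limit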
# Runt-CBFb FRET – inhibitors of RUNX1 Runt–CBFb binding, primary screen, biochemical, FRET, Cerulean-Runt, Venus-CBFb, uHTS; Cerulean-Runt/Venus-CBFb FRET ratio 530/480, 1 h; inhibition, % at 20 µM; actives 0.46% (n = 220,000); AID 1496, 2009;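 active = inhibition over about 50% at 20 µM in the single-dose screen, limit read from the data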
#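 Reagent – Venus-CBFb binding partner, 100 nM · Assay system – Cerulean-tagged RUNX1 Runt domain (FRET donor) fusion protein · Input – 100 nM per protein · Incubation – two 1 h room-temperature incubations shielded from light · Measured by – FRET fluorescence · Medium – Tris buffer pH 7.5 with salts and BSA · Benchmarks – unlabeled CBFb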
# DSG3 Ab inh – inhibitors of pemphigus antibody binding to DSG3, primary screen, biochemical, bead-based, flow cytometry, scFv-GFP. Desmoglein-3 (Homo sapiens), P32926. DSG3-coupled beads, scFv-anti-DSG3-GFP binding; active compounds read low. binding (percent of control), % at 10 µM. actives 0.48% (n = 310,000). AID 588358, 2011;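 active = binding more than 3 SD below its plate's average and above zero; inconclusive = below that plate limit but binding exactly zero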;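 note: hits lower antibody fragment binding to DSG3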
# Runt-SMMHC FRET – inhibitors of RUNX1 Runt–CBFb-SMMHC binding, primary screen, biochemical, FRET, Cerulean-Runt, Venus-CBFb-SMMHC, uHTS; Runt-related transcription factor 1 (Homo sapiens) + Core-binding factor subunit beta …; Cerulean-Runt/Venus-CBFb-SMMHC FRET ratio 530/480, 1 h; inhibition, % at 20 µM; actives 0.74% (n = 220,000); AID 1434, 2008;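 active = mean inhibition across duplicate retests at 20 µM reaching about 50%, limit read from the data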;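 note: inhibitors lower the FRET ratio by blocking Runt binding to CBFb-SMMHC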
# Hck-Nef inh – inhibitors of Nef-activated human Hck kinase, primary screen, biochemical, Z-Lyte FRET, 384-well, Hck-YEEI; Recombinant Hck-YEEI plus Nef, Z-Lyte FRET kinase assay; actives 0.68% (n = 220,000); Tyrosine-protein kinase HCK (Homo sapiens), P08631; inhibition, % at 20 µM;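 active = Hck-Nef kinase inhibition above about 50%, limit read from the data; inactive = inhibition below that limit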
# pCIP destab – p/CIP-EGFP fusion destabilizers, primary screen, fluorescence, F442A cells; Q05BA5; 16 h; decrease of EGFP signal, % at 10 µM; actives 0.01% (n = 290,000); AID 1984, 2009;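 active = EGFP signal decrease of at least 30% at 10 µM or well 3 SD below plate mean, unless failing retest; inactive = the rest, including hits failing retest or dose response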
# A number is an active result; – = inactive; ? = inconclusive; · = no result shown. This is a sample that favours compounds with a hit; in the whole collection about 2.1% have one here.
SMILES,RanGTP-Imp inh,Runt-CBFb FRET,DSG3 Ab inh,Runt-SMMHC FRET,Hck-Nef inh,pCIP destab
COc1ccc(/C=C/C(=O)N2CCN(C)CC2)cc1S(=O)(=O)N1CCCCC1,77,–,–,–,–,–
CCCn1nc(NC(=O)c2ccco2)c2cc3ccc(C)cc3nc21,57,–,–,–,·,–
CC(C)C[C@H](NC(=O)OC(C)(C)C)C(=O)N[C@@H](CO)[C@H](O)[C@@H]1C[C@@H]1C(=O)NC1CCCCC1,–,·,–,·,·,–
COCc1cc(=O)n2c([nH]c3ccccc32)c1C#N,–,–,–,59,67,–
O=C(COc1ccc(Br)cc1)N(Cc1cccs1)C1CCS(=O)(=O)C1 (configuration not stated),18,·,·,·,·,–
CCOc1ccccc1C1C(C#N)=C(N)SC(N)=C1C#N,–,–,–,–,–,–
Cc1sc2nc(-c3cccs3)oc(=O)c2c1C,32,·,–,·,·,–
COc1ccc(C(=O)NNC(=O)C(Cc2ccc(O)cc2)NC(=O)c2ccccc2NC(=O)c2ccc(OC)cc2)cc1 (configuration not stated),–,–,–,–,–,–
O=c1c(O)c(-c2cccs2)oc2ccc(Cl)cc12,18,–,–,58,–,–
O=C(Cc1c(F)cccc1Cl)Nc1ccccc1-c1ccccc1,–,·,47.4,·,·,–
CCOC(=O)c1cc(C)[nH]c(=O)c1C#N,–,–,–,56,–,–
CCOC(=O)c1ccccc1N/C=C/C(=O)c1ccccc1,–,·,36,·,–,·
Cc1cccn2c(=O)c3cc(C(=O)NCc4cccnc4)c(=N)n(CC4CCCO4)c3nc12 (configuration not stated),180,·,–,·,·,–
Cc1ccc(S(=O)(=O)c2nc(S(C)(=O)=O)sc2N2CCC(C)CC2)cc1,–,·,–,·,·,–
Cc1cccc(C(=O)Nc2ccc(S(=O)(=O)Nc3nc(C)cc(C)n3)cc2)c1,–,·,14,·,·,–
O=C(c1ccc([N+](=O)[O-])cc1)N1CCN(C2=NS(=O)(=O)c3ccccc32)CC1,–,·,–,·,·,–
c1ccc(CCNc2ccc3c(c2)Cc2ccccc2-3)nc1,·,·,–,·,·,·
C=CCNC(=O)/C(C#N)=C/c1c(N2CC(C)OC(C)C2)nc2ccccn2c1=O (configuration not stated),42,–,–,77,–,–
Cc1ccc(-n2nc(-c3cccnc3)cc2C(=O)N2CCOCC2)c(C)c1,–,–,–,–,–,–
CCN(Cc1ccccc1)c1ccccc1,·,·,–,·,·,·
CN1CCc2c(sc(NC(=O)c3ccco3)c2C(N)=O)C1,83,·,·,·,·,–
CCOC(=O)C1=C(CSc2nc(C)cc(C)c2C#N)OC(N)=C(C#N)C1c1ccccc1 (configuration not stated),?,–,–,–,–,–
c1cncc(-c2nc3ccccc3o2)c1,–,–,–,–,–,–
CCCn1nc(NC(=O)c2ccccn2)c2cc3cc(C)ccc3nc21,103,–,–,94,–,–
CC1CN(S(=O)(=O)c2cccc(C(=O)N(Cc3nnc(-c4ccccc4Cl)o3)C3CC3)c2)CC(C)O1 (configuration not stated),–,·,–,·,·,·
SMILES,RanGTP-Imp inh,Runt-CBFb FRET,DSG3 Ab inh,Runt-SMMHC FRET,Hck-Nef inh,pCIP destab
O=C(N/N=C\C=C\c1ccc2c(c1)OCO2)C1COc2cc3ccccc3cc2O1 (configuration not stated),19,–,–,–,–,–
COc1ccc(-c2noc3c2-c2nc(-c4cccc(C)c4)sc2CC3)cc1,–,·,–,·,·,–
O=S(=O)(O)c1ccc(N2N=C(c3ccccc3)CC2c2ccccc2)cc1 (configuration not stated),?,–,–,–,85.2,–
CCCn1nc(NS(=O)(=O)c2cccc3nonc23)c2cc3cc(C)ccc3nc21,–,·,–,·,·,–
O=[N+]([O-])c1ccc2cn[nH]c2c1,–,–,43,–,–,–
O=[N+]([O-])c1ccc(/C=N/n2cn[nH]c2=S)cc1,–,–,–,–,105,–
CCOc1cc2nc3c4ccccc4n(C)c3nc2cc1OCC,38,–,–,–,–,–
CC(=O)Oc1cc2oc(=O)c3c(c2cc1Cl)CCC3,–,81,–,178,111,–
COc1ccc(CCc2nnc(NS(C)(=O)=O)s2)cc1,27,·,–,·,·,–
CCOc1cc(CN2CCC(n3nccc3NC(=O)C3CC3)CC2)ccc1O,–,·,–,·,·,–
Fc1ccc(C2CCCCN2Cc2nc(CC3CC3)no2)cc1 (configuration not stated),–,–,–,–,–,–
Cc1cc(C)nc(NC(=O)Nc2ccc3c(c2)OCO3)c1,–,–,–,–,–,–
CC(C)(C)OC(=O)CN1C(=O)S/C(=C\c2ccc(-c3cccc(C(=O)O)c3)o2)C1=O,35,·,·,·,·,–
CC(=O)N1CCc2c(sc(NC(=O)C3CCN(S(=O)(=O)c4cccs4)CC3)c2C(N)=O)C1,?,·,–,·,·,·
Cc1ccc(CNC(=O)CC(C)S(=O)(=O)c2ccc3c(c2)NC(=O)C(C)S3)cc1 (configuration not stated),–,·,–,·,·,–
CCc1ccc(N(C(=O)c2snc(C(N)=O)c2N)C(C(=O)NC2CCCC2)c2ccncc2)cc1 (configuration not stated),–,·,–,·,·,–
COc1ccccc1-n1c(SCC(=O)N2CCOCC2)nc2ccccc2c1=O,?,·,–,·,·,–
O=C(CCn1c(=S)[nH]c2ccccc2c1=O)Nc1cccc(Cl)c1,–,·,–,·,·,–
CCOC(=O)c1c(C)[nH]c(C(=O)OCC(=O)NCc2ccco2)c1C,·,·,–,·,·,·
COc1ccc(-n2nc(C(=O)N3CCC(N4CCCCC4)CC3)c3c4ccccc4n(C)c3c2=O)cc1,–,·,–,·,·,–
CN1/C(=C\C(=O)c2cccc(S(=O)(=O)N3CCCCC3)c2)C(C)(C)c2ccccc21,21,–,–,–,–,–
O=[N+]([O-])c1ccc(NC(=S)N2CCOCC2)cc1,–,–,–,–,–,–
C[C@H](CO)N1C[C@H](C)[C@@H](CN(C)S(C)(=O)=O)OCc2cnnn2CCCC1=O,·,·,–,·,·,·
COCCNC(=O)C1CCC(CNS(=O)(=O)c2ccccc2)CC1 (configuration not stated),–,·,–,·,·,–
